The source made the active and inactive calls. No cut-off for these calls is given here. Numbered stars: 1 amine (or outer) side, 2 acyl side, 3 side chain; on linkers, the order of the positions; unused ones are H or OH. Bridge positions count the residues as written; N and C are the ends. Square brackets hold non-standard residues; d marks the D form. Peptide text beside a SMILES is read from it. * marks the point of attachment. Phe(4-Cl) = N[C@@H](Cc1ccc(Cl)cc1)C(=O)O; Phe(4-Et) = CCc1ccc(C[C@H](N)C(=O)O)cc1; 2Thi = N[C@@H](Cc1cccs1)C(=O)O; X4 = N=C(N)NCCC[C@@H](CO)N*; X2 = N=C(N)NCCC[C@H](CO)N*; hCys = N[C@@H](CCS)C(=O)O; Agmatine = N=C(N)NCCCCN*; X1 = O=C(CCC[*:2])[*:1]; X3 = O=C(CC[*:2])[*:1]; NH(CH2)4NH2 = NCCCCN*; NEt2 = CCN(CC)*
Legend:
[1] = Elimination half life in Sprague-Dawley rat at 0.1 mg/kg, iv administered as cassette dose by LC-MS/MS analysis; type: ADME, organism-based; conditions: in vivo, read-out: beta t1/2
[2] = target: T1, Oxytocin receptor (Homo sapiens) (UniProt P30559); assay: Agonist activity at human OTR stably expressed in CHOK1 cells up to 10000 nM by NFAT-luciferase reporter gene assay; type: cell-based
T1 sequence (whole entry): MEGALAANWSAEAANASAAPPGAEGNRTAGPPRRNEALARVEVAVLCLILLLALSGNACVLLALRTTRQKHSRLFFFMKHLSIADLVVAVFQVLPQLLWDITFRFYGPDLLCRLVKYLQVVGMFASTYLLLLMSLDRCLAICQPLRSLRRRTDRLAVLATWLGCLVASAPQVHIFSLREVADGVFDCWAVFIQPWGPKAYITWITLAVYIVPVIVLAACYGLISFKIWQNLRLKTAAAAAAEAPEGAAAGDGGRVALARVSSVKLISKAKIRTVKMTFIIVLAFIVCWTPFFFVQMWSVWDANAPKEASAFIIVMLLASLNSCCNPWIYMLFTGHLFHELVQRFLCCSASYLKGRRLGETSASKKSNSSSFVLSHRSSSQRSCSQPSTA

[3] = target: Vasopressin V2 receptor (Rattus norvegicus) (UniProt Q00788); assay: Agonist activity at recombinant rat V2 receptor expressed in HEK293 cells measured after 5 hrs by cAMP response element driven luciferase reporter gene assay relative to control; type: functional, cell-based
Rattus norvegicus [4] = assay: Antidiuretic activity in hydrated-euvolemic Sprague-Dawley rat assessed as effective plasma concentration causing half-maximal suppression of urine output administered as iv infusion for 180 mins measured during compound dosing; type: functional, organism-based; conditions: 3 h
Rattus norvegicus [5] = assay: Antidiuretic activity in hydrated-euvolemic Sprague-Dawley rat assessed as suppression of urine output administered as iv infusion for 180 mins measured during compound dosing; type: functional, organism-based
Rattus norvegicus [6] = assay: Antidiuretic activity in hydrated-euvolemic Sprague-Dawley rat assessed as suppression of urine output at 30 pM administered as iv infusion for 180 mins measured immediately; type: functional, organism-based
[7] = Protein binding in rat plasma at 200 to 1000 ng/ml measured after 15 mins by UC-LC/MS/MS analysis; type: ADME, cell-free; conditions: read-out: PPB (converted)
Procedure, shortened: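 Peptide spiked into rat plasma to final 200-1000 ng/mL, incubated 15 min at 37 °C, ultracentrifuged at 773,000 xg for 30 min at 37 °C; middle-layer sample quantified by LC/MS/MS; binding (%) = (Ci − Cm)/Ci × 100; quadruplicate.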

Rattus norvegicus [8] = assay: Antidiuretic activity in hydrated-euvolemic Sprague-Dawley rat assessed as suppression of urine output at MED administered as iv infusion for 180 mins measured during compound dosing relative to control; type: functional
[9] = Half life in iv dosed Sprague-Dawley rat by LC-MS/MS analysis; type: ADME, organism-based; conditions: in vivo
Vasopressin V2 receptor [10] = target: Vasopressin V2 receptor (Rattus norvegicus, UniProt Q00788); assay: Agonist activity at recombinant rat V2 receptor expressed in HEK293 cells measured after 5 hrs by cAMP response element driven luciferase reporter gene assay; type: functional, cell-based
Vasopressin V1a receptor = Vasopressin V1a receptor (Homo sapiens, UniProt P37288); assay: Agonist activity at recombinant human V1a receptor expressed in HEK293 cells up to 1000 nM measured after 5 hrs by luciferase reporter gene assay; type: cell-based; conditions: hek293, 5 h
Rattus norvegicus [11] = assay: Antidiuretic activity in hydrated-euvolemic Sprague-Dawley rat assessed as suppression of urine output by measuring cumulative urine weight at 30 to 100 pM administered as iv infusion for 180 mins measured up to 300 mins; type: functional
Rattus norvegicus [12] = assay: Antidiuretic activity in hydrated-euvolemic Sprague-Dawley rat assessed as suppression of urine output by measuring cumulative urine weight administered as iv infusion for 180 mins measured during compound dosing; type: functional
[13] = Non-renal clearance in nephrectomized Sprague-Dawley rat at 0.1 mg/kg, iv administered as cassette dose by LC-MS/MS analysis; type: ADME, organism-based; conditions: in vivo
[14] = Clearance in Sprague-Dawley rat at 0.1 mg/kg, iv administered as cassette dose by LC-MS/MS analysis; type: ADME, organism-based; conditions: in vivo
Rattus norvegicus [15] = assay: Antidiuretic activity in hydrated-euvolemic Sprague-Dawley rat assessed as suppression of urine output at 30 to 100 pM administered as iv infusion for 180 mins measured within 1 hr; type: functional, organism-based
Rattus norvegicus [16] = assay: Antidiuretic activity in iv dosed rat assessed as suppression of urine output relative to control; type: functional
Rattus norvegicus [17] = assay: Antidiuretic activity in hydrated-euvolemic Sprague-Dawley rat assessed as suppression of urine output at 30 pM administered as iv infusion for 180 mins measured after 5 hrs; type: functional, organism-based
Rattus norvegicus [18] = assay: Antidiuretic activity in hydrated-euvolemic Sprague-Dawley rat assessed as suppression of urine output by measuring cumulative urine weight at 30 pM administered as iv infusion for 180 mins measured up to 300 mins; type: functional
Oxytocin receptor = target: T2, Oxytocin receptor (Homo sapiens, UniProt P30559); assay: Agonist activity at human OTR stably expressed in CHOK1 cells by NFAT-luciferase reporter gene assay; type: cell-based
T2 sequence (P30559 whole entry): T1 sequence (whole entry)

[19] = target: T1, Oxytocin receptor (Homo sapiens); assay: Agonist activity at human OTR stably expressed in CHOK1 cells by NFAT-luciferase reporter gene assay relative to control; type: cell-based
Vasopressin V2 receptor [20] = target: Vasopressin V2 receptor (Homo sapiens, UniProt P30518); assay: Agonist activity at recombinant human V2 receptor expressed in HEK293 cells measured after 5 hrs by cAMP response element driven luciferase reporter gene assay; type: functional, cell-based
Rattus norvegicus [21] = assay: Antidiuretic activity in hydrated-euvolemic Sprague-Dawley rat assessed as suppression of urine output at 30 to 100 pM administered as iv infusion for 180 mins measured after 1 hr; type: functional, organism-based
[22] = Clearance in iv dosed over hydrated human; type: ADME, organism-based; conditions: in vivo
[23] = Clearance in severe renal impairment patent; type: ADME; conditions: human
[24] = target: Oxytocin receptor (Homo sapiens) (UniProt P30559); assay: Agonist activity at recombinant human oxytocin receptor expressed in HEK293 cells measured after 5 hrs by luciferase reporter gene assay
[25] = target: Oxytocin receptor (Homo sapiens) (UniProt P30559); assay: Agonist activity at recombinant human oxytocin receptor expressed in HEK293 cells measured after 5 hrs by luciferase reporter gene assay relative to control; conditions: read-out: Efficacy

Vasopressin V1a receptor, sequence (P37288 whole entry, the tested form may be a part): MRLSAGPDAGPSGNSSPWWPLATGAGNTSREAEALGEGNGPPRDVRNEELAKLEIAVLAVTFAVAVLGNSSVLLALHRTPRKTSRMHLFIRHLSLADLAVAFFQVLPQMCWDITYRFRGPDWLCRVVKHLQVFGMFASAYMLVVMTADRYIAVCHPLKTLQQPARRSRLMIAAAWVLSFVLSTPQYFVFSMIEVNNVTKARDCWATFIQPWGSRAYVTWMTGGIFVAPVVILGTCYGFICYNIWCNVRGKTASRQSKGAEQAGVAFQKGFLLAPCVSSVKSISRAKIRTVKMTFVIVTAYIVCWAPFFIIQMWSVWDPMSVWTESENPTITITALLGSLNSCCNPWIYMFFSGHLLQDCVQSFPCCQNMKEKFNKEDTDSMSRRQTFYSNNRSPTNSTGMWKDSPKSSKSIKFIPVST
Vasopressin V2 receptor (Homo sapiens, UniProt P30518), sequence (P30518 whole entry, the tested form may be a part): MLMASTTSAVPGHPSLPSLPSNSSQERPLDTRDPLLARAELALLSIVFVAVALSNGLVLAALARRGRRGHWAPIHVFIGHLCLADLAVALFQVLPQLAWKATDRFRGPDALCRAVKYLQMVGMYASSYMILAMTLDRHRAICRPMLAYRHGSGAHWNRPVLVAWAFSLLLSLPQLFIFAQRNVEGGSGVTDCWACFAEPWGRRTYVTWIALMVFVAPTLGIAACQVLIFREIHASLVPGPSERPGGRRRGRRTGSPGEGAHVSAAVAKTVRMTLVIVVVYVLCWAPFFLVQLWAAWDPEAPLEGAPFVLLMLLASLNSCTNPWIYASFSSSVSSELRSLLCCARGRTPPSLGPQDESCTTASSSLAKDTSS
Vasopressin V2 receptor (Rattus norvegicus, UniProt Q00788), sequence (Q00788 whole entry): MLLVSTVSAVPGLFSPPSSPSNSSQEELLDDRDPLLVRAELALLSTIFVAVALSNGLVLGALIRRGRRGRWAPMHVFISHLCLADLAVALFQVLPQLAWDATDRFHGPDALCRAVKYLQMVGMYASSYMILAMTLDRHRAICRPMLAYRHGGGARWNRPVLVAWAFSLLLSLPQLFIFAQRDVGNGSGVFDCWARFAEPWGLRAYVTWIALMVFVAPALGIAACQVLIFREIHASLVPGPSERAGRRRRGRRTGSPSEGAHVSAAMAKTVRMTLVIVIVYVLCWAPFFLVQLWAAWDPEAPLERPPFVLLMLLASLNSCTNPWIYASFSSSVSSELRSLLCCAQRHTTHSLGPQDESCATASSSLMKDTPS
Vasopressin V2 receptor (Rattus norvegicus), sequence (Q00788 whole entry, the tested form may be a part): as the sequence (Q00788 whole entry) above

SMILES | Efficacy [3] | EC50 (Rattus norvegicus [4]) | fraction unbound at […] [7] | Activity (Rattus norvegicus [8]) | EC50 (Vasopressin V2 receptor [10]) | Activity (Vasopressin V1a receptor) | Activity (Rattus norvegicus [12]) | CL [13] | clearance [14] | EC50 (Oxytocin receptor) | EC50 (Vasopressin V2 receptor [20]) | further results
CC(C)[C@@H]1NC(=O)[C@H](Cc2cccs2)NC(=O)[C@H](Cc2ccc(Cl)cc2)NC(=O)CCCSC[C@@H](C(=O)N2CCC[C@H]2C(=O)NCCCCNC(=N)N)NC(=O)[C@H](CC(N)=O)NC1=O ([Phe(4-Cl)][2Thi]VNCP-Agmatine; linker N-5 via X1) | 99% | 0.00064 nM | 0.15 | 80% | 0.02 nM | Not Active | 5 g | 57% | 14 mL/min/kg |  |  | half-life [1]: 16 min; Activity [2]: inactive; Activity (Rattus norvegicus [5]): Dose-dependent effect; Activity (Rattus norvegicus [6]): inactive; half-life [9]: 20 min; Activity (Rattus norvegicus [11]): 1.3 g; Activity (Rattus norvegicus [15]): inactive
N=C(N)NCCC[C@@H](NC(=O)[C@@H]1CCCN1C(=O)[C@@H]1CSSCCC(=O)N[C@@H](Cc2ccc(O)cc2)C(=O)N[C@@H](Cc2ccccc2)C(=O)N[C@@H](CCC(N)=O)C(=O)N[C@@H](CC(N)=O)C(=O)N1)C(=O)NCC(N)=O [DESMOPRESSIN] | 100% | 0.00032 nM |  | 80% |  |  | 5.2 g |  |  |  |  | Activity (Rattus norvegicus [16]): 48%; Activity (Rattus norvegicus [17]): Active; Activity (Rattus norvegicus [18]): 0.99 g
CC(C)[C@@H]1NC(=O)[C@H](Cc2cccs2)NC(=O)[C@H](Cc2ccc(Cl)cc2)NC(=O)CCCSC[C@@H](C(=O)N2CSC[C@H]2C(=O)N[C@H](CCCNC(=N)N)C(=O)NCc2ccccc2)NC(=O)[C@H](CC(N)=O)NC1=O |  |  | 0.09 |  |  | Not Active |  | 100% | 38 mL/min/kg | 140 nM |  | Efficacy [19]: 32%
CC(C)[C@@H]1NC(=O)[C@H](Cc2cccs2)NC(=O)[C@H](Cc2ccc(O)cc2)NC(=O)CCCSC[C@@H](C(=O)N2CCC[C@H]2C(=O)N[C@H](CO)CCCNC(=N)N)NC(=O)[C@H](CC(N)=O)NC1=O (Y[2Thi]VNCP-X4; linker N-5 via X1) |  |  | 0.85 |  |  | Not Active |  |  | 8.1 mL/min/kg | 230 nM | 0.1 nM | 
CC(C)[C@@H]1NC(=O)[C@H](Cc2cccs2)NC(=O)[C@H](Cc2ccc(Cl)cc2)NC(=O)CCSCC[C@@H](C(=O)N2CCC[C@H]2C(=O)N[C@@H](CO)CCCNC(=N)N)NC(=O)[C@H](CC(N)=O)NC1=O ([Phe(4-Cl)][2Thi]VN[hCys]P-X2; linker N-5 via X3) |  |  | 0.11 |  |  | Not Active |  | 66% | 2.8 mL/min/kg | > 10000 nM |  | 
CCN(CC)C(=O)[C@@H](CCCNC(=N)N)NC(=O)[C@@H]1CCCN1C(=O)[C@@H]1CSCCCC(=O)N[C@@H](Cc2ccc(Cl)cc2)C(=O)N[C@@H](Cc2cccs2)C(=O)N[C@@H](C(C)C)C(=O)N[C@@H](CC(N)=O)C(=O)N1 ([Phe(4-Cl)][2Thi]VNCP[dR]-NEt2; linker N-5 via X1) | 91% | 0.00043 nM | 0.08 | 80% | 0.05 nM | Not Active | 5 g | 60% | 42 mL/min/kg |  |  | half-life [1]: 6.4 min; Activity [2]: inactive; Activity (Rattus norvegicus [5]): Dose-dependent effect; half-life [9]: 12 min; Activity (Rattus norvegicus [11]): 1 g; Activity (Rattus norvegicus [21]): inactive
CCc1ccc(C[C@@H]2NC(=O)CCCSC[C@@H](C(=O)N3CCC[C@H]3C(=O)N[C@@H](CO)CCCNC(=N)N)NC(=O)[C@H](CC(N)=O)NC(=O)[C@H](C(C)C)NC(=O)[C@H](Cc3cccs3)NC2=O)cc1 ([Phe(4-Et)][2Thi]VNCP-X2; linker N-5 via X1) |  |  | 0.16 |  |  | Not Active |  | 80% | 9.4 mL/min/kg | > 10000 nM | 0.35 nM | 
CC(C)[C@@H]1NC(=O)[C@H](Cc2cccs2)NC(=O)[C@H](Cc2ccc(O)cc2)NC(=O)CCSCC[C@@H](C(=O)N2CCC[C@H]2C(=O)N[C@@H](CO)CCCNC(=N)N)NC(=O)[C@H](CC(N)=O)NC1=O (Y[2Thi]VN[hCys]P-X2; linker N-5 via X3) |  |  | 0.74 |  |  | Not Active |  |  | 6.9 mL/min/kg | 160 nM | 0.08 nM | 
NC(=O)CC[C@@H]1NC(=O)[C@H](Cc2ccccc2)NC(=O)[C@H](Cc2ccc(O)cc2)NC(=O)CCSSC[C@@H](C(=O)N2CCC[C@H]2C(=O)N[C@H](CCCN=C(N)N)C(=O)NCC(N)=O)NC(=O)[C@H](CC(N)=O)NC1=O [DESMOPRESSIN] |  |  | 0.59 |  | 0.03 nM |  |  | 11% |  |  |  | clearance [22]: 1.7 mL/min/kg; clearance [23]: 0.69 mL/min/kg
CC(C)[C@@H]1NC(=O)[C@H](Cc2cccs2)NC(=O)[C@H](Cc2ccc(O)cc2)NC(=O)CCCSC[C@@H](C(=O)N2CCC[C@H]2C(=O)NCCCCN)NC(=O)[C@H](CC(N)=O)NC1=O (Y[2Thi]VNCP-{NH(CH2)4NH2}; linker N-5 via X1) |  |  | 0.58 |  |  | Not Active |  | 18% | 7.2 mL/min/kg |  | 0.19 nM | EC50 [24]: 650 nM; Emax [25]: 28%
